Experimental data gathered from unrelated publications.
Each line is one published result; the experiments were not run side by side.
Target: Tyrosine-protein kinase Yes (YES1, Homo sapiens, UniProt P07947)

Structure (SMILES) | effect on | mode | technique | concentration | endpoint | value
Cc1cc(O)c(-c2ccc([C@@H](C)CN(C)C)cc2)c2c1[nH]c(=O)c1sccc12 | enzyme activity | inhibitor |  | 0.1 µM | inhibition | 10.3%
CCCCC(=O)Nc1ccc(-c2ccc3ncn(CCC)c(=O)c3c2)cn1 | binding |  | competition with immobilised ligand | 0.5 µM | remaining binding | 100%
C=CC(=O)N1CCC[C@@H](n2nc(-c3ccc(Oc4ccccc4)cc3)c3c(N)ncnc32)C1 | enzyme activity | inhibitor |  | 1 µM | inhibition | 97%
C1=C/COCc2cc(ccc2OCCN2CCCC2)Nc2nccc(n2)-c2cccc(c2)COC/1 | binding |  |  | 0.1 µM | remaining binding | 71%
Cc1ccc(NC(=O)c2ccnc(C(F)(F)F)c2)cc1-c1cc(OCCO)nc(N2CCOCC2)c1 | binding |  | competition with immobilised ligand | 1 µM | remaining binding | 87%
CO[C@@H]1[C@H](N(C)C(=O)c2ccccc2)C[C@H]2O[C@]1(C)n1c3ccccc3c3c4c(c5c6ccccc6n2c5c31)C(=O)NC4 | enzyme activity | inhibitor |  | 1 µM | inhibition | 39%
CN1CCN(C(=O)c2ccc(NC(=O)Nc3ccc(N(C)c4ccnc(Nc5ccc(CS(C)(=O)=O)cc5)n4)cc3)cc2)CC1 | binding |  | competition with immobilised ligand | 1 µM | remaining binding | 96%
COc1ccc2oc(-c3ccc4nc(N)oc4c3)c/c(=N\c3ccccc3NC(=O)CCN)c2c1 | binding |  |  | 1 µM | remaining binding | 101%
